Assay results: ChEMBL document CHEMBL1135921, “Potent, orally active heterocycle-based combretastatin A-4 analogues: synthesis, structure-activity relationship, pharmacokinetics, and in vivo antitumor activity evaluation” (J Med Chem, 2002)

How the values were obtained:
[1] = system: NCI-H460; experiment: Inhibition of human NCI-H460 (human lung large cell carcinoma, MDR negative) cell growth; assay type: functional, cell-based
How it was run: (§1)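 Sulforhodamine B assay following the NCI protocol. HCT-15 and NCI-H460 cells were exposed to final concentrations of 10^-11 to 10^-4 M and grown for 48 h at 37 °C in 5% CO2. […] Cells were TCA-fixed and stained, dye was solubilized in Tris, and absorbance was read. IC50 came from nonlinear regression as the geometric mean of at least two independent runs.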

[2] = system: HCT-15; experiment: Inhibition of human HCT-15 (human colon adenocarcinoma, MDR positive) cell growth; assay type: functional, cell-based; how it was run: as §1
[3] = The oral Area under the plasma concentration curve(AUC) measured;when administered perorally; assay type: ADME
How it was run: (§2)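 Two animals were used in each dosing group, each given 5 mg/kg either orally or iv. Plasma Cmax, oral AUC and bioavailability are the average of the two animals.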

[4] = Maximum concentration of compound present in plasma measured; assay type: ADME, organism-based; how it was run: as §2
[5] = Bioavailability; assay type: ADME, organism-based; details: eutheria, in vivo; how it was run: as §2
[6] = target: Tubulin beta chain (Bos taurus, UniProt Q6B856); experiment: Concentration needed to inhibit tubulin polymerization by 50%; assay type: functional
How it was run: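 Microtubule protein was purified from bovine brain, or purified tubulin in glycerol was used. Tubulin, buffer and GTP were prechilled to 4 °C, then added to wells containing drug or solvent. Polymerization ran at 37 °C, with light scattering followed at 340 nm for 30 min. The degree of polymerization was taken from the AUC of the profile. IC50 came from nonlinear regression as the geometric mean of at least two independent runs.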

[7] = Oral bioavailability in dog; assay type: ADME, organism-based, Canis lupus familiaris; details: in vivo; how it was run: as §2
[8] = Oral bioavailability in monkey; assay type: ADME, organism-based; details: primates, in vivo; how it was run: as §2
[9] = Oral bioavailability in mouse; assay type: ADME, organism-based; details: in vivo; how it was run: as §2
[10] = The oral Area under the plasma concentration curve(AUC) measured;when administered as perorally; assay type: ADME; how it was run: as §2

Chain of Tubulin beta chain (Q6B856 whole entry): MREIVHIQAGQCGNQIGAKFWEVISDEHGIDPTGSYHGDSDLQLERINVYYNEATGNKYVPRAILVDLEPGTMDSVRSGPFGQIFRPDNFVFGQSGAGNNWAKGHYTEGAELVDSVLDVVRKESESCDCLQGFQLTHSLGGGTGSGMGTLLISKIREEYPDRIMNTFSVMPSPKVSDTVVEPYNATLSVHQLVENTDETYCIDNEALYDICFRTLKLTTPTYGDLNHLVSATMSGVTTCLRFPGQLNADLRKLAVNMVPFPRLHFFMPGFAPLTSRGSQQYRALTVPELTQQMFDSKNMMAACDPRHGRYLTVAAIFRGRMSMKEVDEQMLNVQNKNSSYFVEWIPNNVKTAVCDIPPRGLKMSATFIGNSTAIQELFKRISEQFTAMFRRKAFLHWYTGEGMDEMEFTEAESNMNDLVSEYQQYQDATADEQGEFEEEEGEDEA

`COc1cc(-n2cncc2-c2ccc(N)cc2)cc(OC)c1OC` gave an IC50 [1] of 8550 nM and an IC50 [2] of 7260 nM.
In the case of `COc1cc(-c2ncn(C)c2-c2cc(Cl)c3c(ccn3C)c2)cc(OC)c1OC`, the AUC [3] is reported as 220 ng·h/mL, the Cmax [4] is reported as 130 ng/mL and the IC50 [1] is reported as 12 nM. For the same molecule, the bioavailability [5] was 10.2% and the IC50 [2] was 12 nM.
In the case of `COc1ccc(-c2ccnn2-c2cc(OC)c(OC)c(OC)c2)cc1N`, the IC50 [1] is reported as 33 nM and the IC50 [2] is reported as 28 nM.
With `COc1cc(-c2ncn(C)c2-c2ccc3ccn(C)c3c2)cc(OC)c1OC` the AUC [3] was 461 ng·h/mL, the Cmax [4] was 169 ng/mL and the IC50 [6] was 2000 nM. The bioavailability [7] was 44.5%, the IC50 [1] was 32 nM and the bioavailability [8] was 12.5%. It also gave a bioavailability [5] of 32%, a bioavailability [9] of 24.2% and an IC50 [2] of 20 nM.
In the case of `COc1cc(-c2[nH]cnc2-c2ccc3ccn(C)c3c2)cc(OC)c1OC`, the AUC [3] is reported as 14.2 ng·h/mL, the Cmax [4] is reported as < 10 ng/mL and the IC50 [6] is reported as 1100 nM. For the same molecule, the IC50 [1] was 1.8 nM, the bioavailability [5] was 0.31% and the IC50 [2] was 1.7 nM.
`COc1cc(-c2ncn(C)c2-c2cc(F)c3c(ccn3C)c2)cc(OC)c1OC` gave an AUC [3] of 340 ng·h/mL, a Cmax [4] of 209 ng/mL and an IC50 [1] of 23 nM. The bioavailability [5] was 12.3% and the IC50 [2] was 27 nM.
For `COc1cc(-c2ncoc2-c2ccc(N(C)C)cc2)cc(OC)c1OC`, the IC50 [6] was 870 nM, the IC50 [1] was 41 nM and the IC50 [2] was 18 nM.
Molecule `COc1cc(-c2[nH]cnc2-c2ccc(N(C)C)cc2)cc(OC)c1OC` has an AUC [3] of 16.2 ng·h/mL, a Cmax [4] of 15.1 ng/mL and an IC50 [6] of 3700 nM. The IC50 [1] was 2 nM, the bioavailability [5] was 1.3% and the IC50 [2] was 4.4 nM.
`COc1ccc(-c2[nH]cnc2-c2cc(OC)c(OC)c(OC)c2)cc1` showed an IC50 [6] of 2800 nM, an IC50 [1] of 7.2 nM and an IC50 [2] of 7.8 nM.
For `COc1cc(-c2cncn2-c2ccc(N(C)C)cc2)cc(OC)c1OC`, the Cmax [4] was < 10 ng/mL, the IC50 [6] was 130000 nM and the IC50 [1] was 589 nM. For the same molecule, the bioavailability [5] was 0.01% and the IC50 [2] was 333 nM.
`COc1ccc(-c2[nH]cnc2-c2cc(OC)c(OC)c(OC)c2)cc1F` gave an IC50 [1] of 3.8 nM and an IC50 [2] of 3.8 nM.
With `COc1cc(-n2cncc2-c2ccc(N(C)C)cc2)cc(OC)c1OC` the IC50 [6] was 23000 nM, the IC50 [1] was 79 nM and the IC50 [2] was 36 nM.
Work on `COc1cc(-c2ncoc2-c2ccc3c(ccn3C)c2)cc(OC)c1OC` yielded an IC50 [6] of 790 nM, an IC50 [1] of 12 nM and an IC50 [2] of 7.4 nM.
Work on `COc1ccc(-c2ncoc2-c2cc(OC)c3c(c2)OCO3)cc1N` yielded an IC50 [1] of 53 nM and an IC50 [2] of 76 nM.
`COc1ccc(-c2[nH]cnc2-c2cc(OC)c(OC)c(OC)c2)cc1O` showed an IC50 [6] of 730 nM, an IC50 [1] of 11 nM and an IC50 [2] of 10 nM.
`COc1cc(-c2[nH]c(-c3ccoc3)nc2-c2ccc(N(C)C)cc2)cc(OC)c1OC` gave an IC50 [1] of 190 nM and an IC50 [2] of 67 nM.
`COc1cc(-n2cncc2-c2ccc3c(c2)CCN3C)cc(OC)c1OC` showed an IC50 [6] of 48000 nM, an IC50 [1] of 150 nM and an IC50 [2] of 58 nM.
`COc1ccc(-c2ocnc2-c2cc(OC)c(OC)c(OC)c2)cc1O` gave an IC50 [6] of 980 nM, an IC50 [1] of 2.3 nM and an IC50 [2] of 2.2 nM.
Work on `COc1ccc(-c2cncn2-c2cc(OC)c(OC)c(OC)c2)cc1N` yielded an IC50 [6] of 7700 nM, an IC50 [1] of 63 nM and an IC50 [2] of 69 nM.
`COc1ccc(-c2ncn(C)c2-c2cc(OC)c(OC)c(OC)c2)cc1N` gave an AUC [3] of 1500 ng·h/mL, a Cmax [4] of 623 ng/mL and an IC50 [1] of 34 nM. It also gave a bioavailability [5] of 29.9% and an IC50 [2] of 79 nM.
For `COc1ccc(-c2[nH]cnc2-c2cc(OC)c(OC)c(OC)c2)cc1N`, the AUC [3] was < 218 ng·h/mL, the Cmax [4] was < 74 ng/mL and the IC50 [6] was 680 nM. It also gave an IC50 [1] of 8.5 nM, a bioavailability [5] of 45% and an IC50 [2] of 8.1 nM.
`COc1ccc(-c2ncoc2-c2cc(OC)c(OC)c(OC)c2)cc1N` gave an IC50 [1] of 11 nM, a bioavailability [5] of 0% and an IC50 [2] of 7.2 nM.
Work on `COc1ccc(-c2ocnc2-c2cc(OC)c(OC)c(OC)c2)cc1N` yielded a Cmax [4] of 22 ng/mL, an AUC [10] of 12 ng·h/mL and an IC50 [6] of 920 nM. For the same molecule, the IC50 [1] was 9.2 nM, the bioavailability [5] was 0.5% and the IC50 [2] was 11 nM.
Work on `COc1ccc(-c2cncn2-c2cc(OC)c(OC)c(OC)c2)cc1O` yielded an IC50 [6] of 7600 nM, an IC50 [1] of 61 nM and an IC50 [2] of 89 nM.
Molecule `COc1ccc(-c2c(-c3cc(OC)c(OC)c(OC)c3)ncn2C)cc1N` has an AUC [3] of 10800 ng·h/mL, a Cmax [4] of 3860 ng/mL and an IC50 [6] of 31000 nM. It also gave a bioavailability [7] of 45.8%, an IC50 [1] of 170 nM and a bioavailability [8] of 91.2%. For the same molecule, the bioavailability [5] was 82.3%, the bioavailability [9] was 89.7% and the IC50 [2] was 220 nM.
`COc1ccc(-c2nc(C)oc2-c2cc(OC)c(OC)c(OC)c2)cc1O` gave an IC50 [1] of 35 nM and an IC50 [2] of 15 nM.
With `COc1cc(-c2nccnc2-c2ccc(N(C)C)cc2)cc(OC)c1OC` the IC50 [1] was 707 nM and the IC50 [2] was 303 nM.
`COc1cc(-n2ccnc2-c2ccc(N(C)C)cc2)cc(OC)c1OC` gave an IC50 [6] of 35000 nM, an IC50 [1] of 270 nM and an IC50 [2] of 80 nM.
Work on `COc1cc(-n2cncc2-c2ccc3c(ccn3C)c2)cc(OC)c1OC` yielded an IC50 [6] of 1800 nM, an IC50 [1] of 19 nM and an IC50 [2] of 14 nM.
`COc1cc(-n2cncc2-c2ccc3[nH]ccc3c2)cc(OC)c1OC` gave an IC50 [6] of 71000 nM, an IC50 [1] of 540 nM and an IC50 [2] of 350 nM.
Work on `COc1cc(-c2c(-c3ccc4c(ccn4C)c3)ncn2C)cc(OC)c1OC` yielded an AUC [3] of 112 ng·h/mL, a Cmax [4] of 70 ng/mL and an IC50 [1] of 51 nM. It also gave a bioavailability [5] of 2.5% and an IC50 [2] of 27 nM.
